Many of the other results were omitted from the sample, so hits are more common in it than they were.
B2AR ag: human beta-2 adrenergic receptor agonism by FAP; Am2.2-beta2AR cells, FAP receptor internalization, flow cytometry; 340,000 tested, 0.43% active; response, % (test concentration not listed); P07550; AID 504454;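 active means response above a set limit, near 3 SD of response in nonfluorescent compounds, cut at about 42% in these data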
UPR CHOP act: activators of apoptotic arm of unfolded protein response (CHOP); CHO-CHOP luciferase reporter, UPR activation, luminescence; percent of tunicamycin response over DMSO baseline; AID 449763; activation, % at 10 µM; 330,000 tested, 0.34% active;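 active means at 10 µM dose, activation of 40% or more, normalized to positive control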;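 further: 100% = tunicamycin at 10 µg/mL and 0% = DMSO alone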
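Test system: CHO CHOP reporter cells. Input: 500 CHO-CHOP cells per well. Medium: F12 with 10% FBS. Technique: luciferase luminescence. Measure: percent activation relative to tunicamycin control. Dosing: 10 µM compound, 0.5% DMSO. Timing: 16-18 h cell attachment, then 6 h compound exposure, 37 °C.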
UPR XBP1 act: activators of adaptive arm of unfolded protein response (XBP1) | CHO-XBP1 luciferase reporter, IRE1-XBP1 UPR activation, luminescence; percent of tunicamycin response, DMSO as zero | activation, % at 20 µM | 330,000 tested, 0.33% active;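 active means versus positive control, 20 µM dose yields 30% or more activation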;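 further: 100% = tunicamycin at 10 µg/mL and 0% = DMSO only wells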
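Signal: luciferase luminescence; Assay system: CHO-XBP1 luciferase reporter cells; Amount: one thousand reporter cells per well; Dosing: 20 µM single concentration, DMSO 1%; Benchmarks: high control tunicamycin 10 µg/mL final, low control DMSO vehicle only; Schedule: 6 h compound exposure at 37 °C, 5% CO2; Evaluation: percent activation relative to tunicamycin reference.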
CHOP inhibitor: blocks CHOP induction under ER stress; CHO-K1 CHOP-promoter luciferase, tunicamycin-induced, 15-18 h; inhibition, % at 10 µM; 220,000 tested, 3.8% active; AID 2732;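 active means compounds that reduced the stress-induced luciferase reporter signal by more than about 70% of percent inhibition, limit read from the data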;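 further: 0% = tunicamycin plus vehicle and 100% = wells without tunicamycin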
VLA-4 inh: inhibition in a human VLA-4 binding assay | P13612 | VLA-4 expressing cells, ligand binding flow cytometry | inhibition, % (about 7 µM as worked out from the volumes in the protocol) | 330,000 tested, 0.2% active | AID 2557; in the data active means inhibition above about 50%
* = called active by the depositor; x = no result shown.

SMILES | B2AR ag | UPR CHOP act | UPR XBP1 act | CHOP inhibitor | VLA-4 inh
CCCn1c(CN(C)Cc2ccccc2)nc2c1c(=O)n(C)c(=O)n2C | 1 | 0 | 1 | 25 | 20
S=c1[nH]nc(CSc2nc3ccccc3s2)n1C1CCCCC1 | 0 | 2 | -2 | 87* | -8
O=C(c1ccc(Cl)cc1)C(Cn1cncn1)C(Sc1ccccc1)c1ccccc1 (centres undefined) | 5 | 1 | 0 | 78* | 0
C[C@@H]1NC(=O)N(c2ccc(F)cc2)C1=O | -3 | 1 | -1 | x | 8
Cc1ccc(N=Nc2c(N)n[nH]c2N)cc1 | -3 | 5 | 0 | x | 8
O=C(CCNC(=O)c1ccco1)Nc1ccc(N2CCOCC2)cc1 | 7 | 1 | -1 | 11 | 18
COc1ccc2cc(C)c(SCC(=O)Nc3cc(C)on3)nc2c1 | -10 | 13 | 23 | 84* | 15
CCOc1ccc(N(CC(=O)Nc2ccc(F)c(F)c2)S(=O)(=O)c2c(C)noc2C)cc1 | 1 | 1 | -2 | 90* | -14
C=CCN(C(=O)c1csnn1)C(C(=O)NCc1ccccc1)c1cccs1 (centres undefined) | -5 | 2 | -3 | x | 0
C=C1C(=O)c2sccc2C(c2ccc(OC)c(OC)c2)C1COC(C)=O (centres undefined) | 102* | x | x | x | x
C=CCCC(=O)NC1CC(C)(C)Cc2c1cnn2-c1ccc(OC)cc1 (centres undefined) | 3 | 0 | -5 | x | 7
O=C(Nc1ccc(F)c(F)c1)c1cnc(-c2ccccc2)nc1-c1ccccc1 | -8 | 0 | 7 | 94* | 6
Cc1cc(-n2c(C)cc(C(=O)CSc3ncnc4ccccc34)c2C)no1 | 11 | 0 | 1 | 70* | -9
CCCCC(CC)CNC(=O)Cn1c(=S)[nH]c2ncccc2c1=O (centres undefined) | x | 0 | -2 | -1 | -5
COC(=O)N/N=C/c1cc(Cl)cc(Cl)c1OCc1ccccc1 | -6 | 3 | -2 | 74* | 25
Cc1cc(C)c2c(=O)n(CC(=O)N3CCC(Cc4ccccc4)CC3)sc2n1 | x | 41* | -3 | 107* | x
O=C(N/N=C1\CC(c2ccccc2)Oc2ccccc21)c1ccc(O)cc1 (centres undefined) | -15 | 2 | 4 | x | 4
Cc1ccc(CNC(=O)Cc2csc(Nc3nc(=S)[nH]c4ccccc34)n2)cc1 | x | 2 | 0 | 29 | -1
CCCCCCCCC(=O)N/N=C/c1cccc(Br)c1 | 6 | -2 | 0 | 87* | 9
CCC1(C)CC(CCNS(=O)(=O)c2ccc(C)cc2)(c2ccc(C)cc2)CCO1 (centres undefined) | 7 | -2 | -6 | 73* | 3
Cc1ccc2c(c1)SC1=NC(c3ccccc3)(C(F)(F)F)NC(=O)N12 (centres undefined) | x | -1 | -1 | 70* | -6
Cc1cc(C(=O)Nc2sc(C)c(C)c2C#N)c(C)o1 | 6 | 0 | 2 | 75* | -1
C#CCOCCOCCOCCNc1nc(N2CCN(C(=O)CCCCCCCCCCNC(=O)[C@@H](CCC(=O)O)n3cc(CCCCCN)nn3)CC2)nc(N2CCN(C(=O)CCCCCCCCCCNC(=O)[C@H]([C@@H](C)CC)n3cc(CCCCCN)nn3)CC2)n1 | 52* | 1 | 2 | x | 8
Cc1ccccc1-c1nc(S(=O)(=O)c2ccccc2)c(NCCCN2CCOCC2)o1 | 1 | 0 | 0 | x | -3
CCn1c(SCc2cccc(F)c2)nc2c(c1=O)SCC2 | -8 | 0 | 1 | 52 | 3
O=C(O)c1ccc2c(=O)n3cc(C(=O)c4ccccc4O)cc(Cl)c3nc2c1 | 16 | -1 | -2 | 36 | -5
CC(C)(C)C1CCC(=NOC(=O)c2ccc(F)cc2)CC1 (centres undefined) | -2 | 0 | -2 | 82* | 4
COc1ccc(CNC(=O)COC(=O)CCN2C(=O)C3CC=CCC3C2=O)cc1OC (centres undefined) | -3 | -2 | 1 | x | 4
CCC(C)C(Nc1ccc(C(=O)OC)cc1[N+](=O)[O-])C(=O)OC (centres undefined) | 1 | 2 | 0 | 89* | -10
COC(=O)c1ccc2c(=O)n(Cc3ccco3)c(SCC(=O)Nc3ccc(C)c(Cl)c3)nc2c1 | 0 | 40 | 38* | 30 | 7
